ChEMBL document CHEMBL4689842, “EUbOPEN Chemogenomics Library wave 1” (2021)

Legend:
[1] = tested on: U2OS; test: Multiplex assay against U2OS; format: toxicity, cell-based; settings: human
Summary of the method: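 Values for tubulin, mitochondrial-mass and membrane-permeability phenotypes are per cents of cells with healthy nuclei. These cells were identified by CellPathfinder machine-learning gating of live cells that had been stained at seeding with Hoechst33342, BioTracker Green Microtubule Cytoskeleton Dye, MitoTracker Red and Annexin V Alexa Fluor 680 and imaged on a CQ1 microscope at 37°C and 5% CO2 after compound addition. The gating first set Hoechst high-intensity objects apart from normal cells, then split normal cells into healthy, pyknosed or fragmented nuclei, and pyknosed cells into mitotic or apoptotic.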

[2] = tested on: HEK-293T; test: Incucyte cell viability with HEK293T; format: toxicity, cell-based; settings: human, 10 µM, compound concentration 10 uM; note: filed as whole numbers so only -1 and 0 and 1 occur
[3] = 12 h, 1 µM, compound concentration 1 uM, replicate 1
[4] = 12 h, 1 µM, compound concentration 1 uM, replicate 2
[5] = 12 h, 10 µM, compound concentration 10 uM, replicate 1
[6] = 12 h, 10 µM, compound concentration 10 uM, replicate 2
[7] = 24 h, 1 µM, compound concentration 1 uM, replicate 1
[8] = 24 h, 1 µM, compound concentration 1 uM, replicate 2
[9] = 24 h, 10 µM, compound concentration 10 uM, replicate 1
[10] = 24 h, 10 µM, compound concentration 10 uM, replicate 2
[11] = 48 h, 1 µM, compound concentration 1 uM, replicate 1
[12] = 48 h, 1 µM, compound concentration 1 uM, replicate 2
[13] = 48 h, 10 µM, compound concentration 10 uM, replicate 1
[14] = 48 h, 10 µM, compound concentration 10 uM, replicate 2

Structure (SMILES): CCc1cc2c(cc1CC)CC(NC[C@H](O)c1ccc(O)c3[nH]c(=O)ccc13)C2 [INDACATEROL]
- Population Apoptotic (%) [1, 3]: 41%
- Population Fragmented Nuclei (%) [1, 3]: 10%
- Population Healthy Nuclei (%) [1, 3]: 76%
- Population Hoechst High Intensity Objects (%) [1, 3]: 7%
- Population Membrane Permeable-Phenotype (%) [1, 3]: 2%
- Population Mitochondria Different-Phenotype (%) [1, 3]: 10%
- Population Mitotic Cells (%) [1, 3]: 58%
- Population Normal (%) [1, 3]: 92%
- Population Pyknosed Nuclei (%) [1, 3]: 13%
- Population Tubulin-Different-Phenotype (%) [1, 3]: 11%
- Total Cell Count [1, 3]: 185
- Population Apoptotic (%) [1, 4]: 33%
- Population Fragmented Nuclei (%) [1, 4]: 3%
- Population Healthy Nuclei (%) [1, 4]: 92%
- Population Membrane Permeable-Phenotype (%) [1, 4]: 1%
- Population Mitochondria Different-Phenotype (%) [1, 4]: 11%
- Population Mitotic Cells (%) [1, 4]: 66%
- Population Pyknosed Nuclei (%) [1, 4]: 4%
- Population Tubulin-Different-Phenotype (%) [1, 4]: 14%
- Total Cell Count [1, 4]: 71
- Population Fragmented Nuclei (%) [1, 5]: 18%
- Population Healthy Nuclei (%) [1, 5]: 54%
- Population Hoechst High Intensity Objects (%) [1, 5]: 4%
- Population Membrane Permeable-Phenotype (%) [1, 5]: 22%
- Population Mitochondria Different-Phenotype (%) [1, 5]: 95%
- Population Normal (%) [1, 5]: 95%
- Population Pyknosed Nuclei (%) [1, 5]: 27%
- Population Tubulin-Different-Phenotype (%) [1, 5]: 90%
- Total Cell Count [1, 5]: 139
- Population Apoptotic (%) [1, 6]: 68%
- Population Fragmented Nuclei (%) [1, 6]: 15%
- Population Healthy Nuclei (%) [1, 6]: 64%
- Population Hoechst High Intensity Objects (%) [1, 6]: 6%
- Population Membrane Permeable-Phenotype (%) [1, 6]: 23%
- Population Mitochondria Different-Phenotype (%) [1, 6]: 98%
- Population Mitotic Cells (%) [1, 6]: 31%
- Population Normal (%) [1, 6]: 93%
- Population Pyknosed Nuclei (%) [1, 6]: 19%
- Population Tubulin-Different-Phenotype (%) [1, 6]: 88%
- Total Cell Count [1, 6]: 71
- Population Apoptotic (%) [1, 7]: 36%
- Population Fragmented Nuclei (%) [1, 7]: 11%
- Population Healthy Nuclei (%) [1, 7]: 74%
- Population Hoechst High Intensity Objects (%) [1, 7]: 6%
- Population Membrane Permeable-Phenotype (%) [1, 7]: 2%
- Population Mitochondria Different-Phenotype (%) [1, 7]: 11%
- Population Mitotic Cells (%) [1, 7]: 63%
- Population Normal (%) [1, 7]: 93%
- Population Pyknosed Nuclei (%) [1, 7]: 13%
- Population Tubulin-Different-Phenotype (%) [1, 7]: 9%
- Total Cell Count [1, 7]: 184
- Population Apoptotic (%) [1, 8]: 14%
- Population Fragmented Nuclei (%) [1, 8]: 4%
- Population Healthy Nuclei (%) [1, 8]: 86%
- Population Hoechst High Intensity Objects (%) [1, 8]: 3%
- Population Membrane Permeable-Phenotype (%) [1, 8]: 0%
- Population Mitochondria Different-Phenotype (%) [1, 8]: 10%
- Population Mitotic Cells (%) [1, 8]: 85%
- Population Normal (%) [1, 8]: 96%
- Population Pyknosed Nuclei (%) [1, 8]: 9%
- Population Tubulin-Different-Phenotype (%) [1, 8]: 12%
- Total Cell Count [1, 8]: 73
- Population Apoptotic (%) [1, 9]: 78%
- Population Fragmented Nuclei (%) [1, 9]: 24%
- Population Healthy Nuclei (%) [1, 9]: 43%
- Population Hoechst High Intensity Objects (%) [1, 9]: 4%
- Population Membrane Permeable-Phenotype (%) [1, 9]: 50%
- Population Mitochondria Different-Phenotype (%) [1, 9]: 96%
- Population Mitotic Cells (%) [1, 9]: 21%
- Population Normal (%) [1, 9]: 95%
- Population Pyknosed Nuclei (%) [1, 9]: 32%
- Population Tubulin-Different-Phenotype (%) [1, 9]: 79%
- Total Cell Count [1, 9]: 174
- Population Apoptotic (%) [1, 10]: 89%
- Population Fragmented Nuclei (%) [1, 10]: 11%
- Population Healthy Nuclei (%) [1, 10]: 67%
- Population Hoechst High Intensity Objects (%) [1, 10]: 6%
- Population Membrane Permeable-Phenotype (%) [1, 10]: 59%
- Population Mitochondria Different-Phenotype (%) [1, 10]: 100%
- Population Mitotic Cells (%) [1, 10]: 10%
- Population Normal (%) [1, 10]: 93%
- Population Pyknosed Nuclei (%) [1, 10]: 20%
- Population Tubulin-Different-Phenotype (%) [1, 10]: 86%
- Total Cell Count [1, 10]: 78
- Population Apoptotic (%) [1, 11]: 45%
- Population Fragmented Nuclei (%) [1, 11]: 7%
- Population Healthy Nuclei (%) [1, 11]: 78%
- Population Hoechst High Intensity Objects (%) [1, 11]: 4%
- Population Membrane Permeable-Phenotype (%) [1, 11]: 2%
- Population Mitotic Cells (%) [1, 11]: 54%
- Population Normal (%) [1, 11]: 95%
- Population Pyknosed Nuclei (%) [1, 11]: 14%
- Population Tubulin-Different-Phenotype (%) [1, 11]: 6%
- Total Cell Count [1, 11]: 181
- Population Apoptotic (%) [1, 12]: 0%
- Population Fragmented Nuclei (%) [1, 12]: 6%
- Population Healthy Nuclei (%) [1, 12]: 87%
- Population Hoechst High Intensity Objects (%) [1, 12]: 5%
- Population Membrane Permeable-Phenotype (%) [1, 12]: 8%
- Population Mitochondria Different-Phenotype (%) [1, 12]: 12%
- Population Mitotic Cells (%) [1, 12]: 100%
- Population Normal (%) [1, 12]: 94%
- Population Pyknosed Nuclei (%) [1, 12]: 5%
- Population Tubulin-Different-Phenotype (%) [1, 12]: 11%
- Total Cell Count [1, 12]: 69
- Population Apoptotic (%) [1, 13]: 84%
- Population Fragmented Nuclei (%) [1, 13]: 23%
- Population Healthy Nuclei (%) [1, 13]: 30%
- Population Hoechst High Intensity Objects (%) [1, 13]: 9%
- Population Membrane Permeable-Phenotype (%) [1, 13]: 38%
- Population Mitochondria Different-Phenotype (%) [1, 13]: 96%
- Population Mitotic Cells (%) [1, 13]: 15%
- Population Normal (%) [1, 13]: 90%
- Population Pyknosed Nuclei (%) [1, 13]: 45%
- Population Tubulin-Different-Phenotype (%) [1, 13]: 73%
- Total Cell Count [1, 13]: 239
- Population Apoptotic (%) [1, 14]: 73%
- Population Fragmented Nuclei (%) [1, 14]: 9%
- Population Healthy Nuclei (%) [1, 14]: 53%
- Population Hoechst High Intensity Objects (%) [1, 14]: 16%
- Population Membrane Permeable-Phenotype (%) [1, 14]: 49%
- Population Mitochondria Different-Phenotype (%) [1, 14]: 100%
- Population Mitotic Cells (%) [1, 14]: 26%
- Population Normal (%) [1, 14]: 83%
- Population Pyknosed Nuclei (%) [1, 14]: 37%
- Population Tubulin-Different-Phenotype (%) [1, 14]: 67%
- Total Cell Count [1, 14]: 122
- Growth Rate ([2]; 0 h, replicate number 1, timepoint 0 hours): 0
- Growth Rate ([2]; 6 h, replicate number 1, timepoint 6 hours): 0
- Growth Rate ([2]; 12 h, replicate number 1, timepoint 12 hours): 0
- Growth Rate ([2]; 18 h, replicate number 1, timepoint 18 hours): 0
- Growth Rate ([2]; 24 h, replicate number 1, timepoint 24 hours): 0
